Measured values collected from several papers.
Each line is one published result; the experiments were not run side by side.
Target: Tyrosine-protein kinase Fes/Fps (FES, Homo sapiens, UniProt P07332)

Compound	assay	setting	quantity	result
O=c1cc(-c2cccc3c2Sc2ccccc2S3)oc(N2CCOCC2)c1	enzyme activity, inhibitor	0.5 µM	remaining activity	104%
Cc1ccc(C(=O)NCc2ccsc2)cc1C#Cc1cn(C(C)C)c2ncnc(N)c12	enzyme activity, inhibitor	1 µM	activity vs control	93%
COc1cc2ncnc(Nc3ccc(Oc4ccccc4)c(C)c3C)c2cc1OC	enzyme activity, inhibitor	1 µM	inhibition	7%
CCN(CC)c1ccc(C2=NNC(=O)CC2C)cc1[N+](=O)[O-] (stereo not shown)	enzyme activity, inhibitor	10 µM	remaining activity	103%
c1nc2c(Nc3ccc4c(c3)OCCO4)nc(Nc3ccc4c(c3)OCCO4)nc2[nH]1	enzyme activity, inhibitor	10 µM	activity vs control	62%
CC(C)(C)c1nc2c(s1)c1nc(N)ncc1c1ccc(NS(=O)(=O)c3c(F)cccc3F)c(F)c12	enzyme activity, inhibitor, radiometric	1 µM	remaining activity	93%
Cc1ccc(C(=O)Nc2ccc(CN3CCN(C)CC3)c(C(F)(F)F)c2)cc1C#Cc1cnc2cccnn12	enzyme activity	23.5 nM	remaining activity	100%
O=c1nc(-c2ccccn2)sc2ccccc12	cell-free assay, competition with immobilised ligand	1 µM	remaining binding	100%
CC(C)(O)[C@H]1CC[C@H](Nc2ccc3ncc(-c4cccc(C(F)(F)F)c4)n3n2)CC1	enzyme activity, inhibitor	1 µM	remaining activity	95.4%
CNCc1ccc(-c2cc(-c3nc(-c4ccc(S(=O)(=O)C(C)C)cc4)cnc3N)on2)cc1	enzyme activity, inhibitor	0.4 µM	inhibition	0%
O=C(Nc1cnn(-c2csc(C(=O)NC3COC3)c2)c1)Nc1ccccc1Cl	enzyme activity, inhibitor	5 µM	remaining activity	99.3%
COc1ccc2c(c1)O[C@H](c1ccc(OC)c(OC)c1)C[C@@H]2NC(=O)C1(c2ccc3c(c2)OC(F)(F)O3)CC1	cell-free assay, competition with immobilised ligand	1 µM	remaining binding	97%
O=C1NC(=O)c2cc(Nc3ccc(F)cc3)c(Nc3ccc(F)cc3)cc21	cell-free assay	0.5 µM	remaining signal	99.5%
Cc1cnc(NC2CCOCC2)nc1-n1cnc(C(=O)NC(CN)c2cc(F)cc(Cl)c2)c1 (stereo not shown)	enzyme activity, inhibitor, radiometric	1 µM	remaining activity	102%
CCC(=O)N[C@@H]1CC[C@H](C(=O)N(C)c2ccc(-c3nc4ccccc4o3)cc2)C1	cell-free assay, competition with immobilised ligand	1 µM	remaining binding	96%
Nc1ncnc2occ(-c3ccc(NC(=O)Nc4cc(C(F)(F)F)ccc4F)cc3)c12	cell-free assay, inhibitor	20 µM	remaining signal	4.1%
CN(c1ccnc(CNc2nc(Nc3ccc4c(c3)CC(=O)N4)ncc2C(F)(F)F)n1)S(C)(=O)=O	cell-free assay, competition with immobilised ligand	1 µM	remaining binding	74%
CC/C(=N\NC(=O)NCc1cccc(O)c1)c1ccc(O)c(C)c1O	enzyme activity, inhibitor	0.1 µM	inhibition	1.2%
CN([C@@H]1CCc2c(CC(=O)O)c3cc(S(C)(=O)=O)ccc3n2C1)S(=O)(=O)c1ccc(F)cc1	cell-free assay, competition with immobilised ligand	1 µM	remaining binding	92%
C=CC(=O)Nc1cc(Nc2nccc(Nc3cc(Cl)c(F)cc3C(C)(C)O)n2)c(OC)cc1N1CC[C@@H](N(C)C)C1	enzyme activity, inhibitor	1 µM	inhibition	65%
CS(=O)(=O)N1CCCC(NC(=O)[C@H](CCC2CCCCC2)NC(=O)c2ccc(CNC(=O)c3cnc4ccccn34)cc2)C1 (stereo partly shown)	cell-free assay, competition with immobilised ligand	0.1 µM	remaining binding	100%
CN1CC(Oc2cnc(C#N)cc2-c2ccn3nc(NC(=O)C4CC4)cc3c2)C1	enzyme activity, inhibitor	1 µM	inhibition	8%
